# Screening data: PubChem, Broad Institute
# Many of the other results were omitted from the sample, so hits are more common in it than they were.
# IDH1 R132H inh: blocks human IDH1 R132H reductase activity; O75874; diaphorase/resazurin fluorescence, 60 min; inhibition, % at 10 µM; actives 0.18% (n = 70,000); AID 624101; in the data active means inhibition above about 34%; inconclusive means no clear call, values can overlap the other calls; inactive means below about 11%
# T cruzi growth-1: T. cruzi proliferation inhibition; T. cruzi beta-gal in NIH3T3, GalScreen luminescence, 90 h; inhibition, % at 8.34 µM; actives 5.9% (n = 77,000); AID 624255;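 active means mean inhibition above about 93%, with at least 55% of replicates each passing it, limit read from the data, passing the limit was not always enough; inconclusive means only one of those two conditions holds; inactive means neither condition holds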
# GASC1 inh: inhibitors of human demethylase GASC-1 KDM4C. Q9H3R0. GST-KDM4C 2-372, H3K9me3 peptide, LANCE TR-FRET. inhibition, % at 12.5 µM. actives 0.15% (n = 96,000);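 active means mean replicate inhibition above about 25%, with at least 55% of replicates also reaching it, limit read from the data, passing the limit was not always enough; inconclusive means only one of those two conditions met; inactive means neither condition met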
# Target sequence (Q9H3R0 2-372 limits assumed): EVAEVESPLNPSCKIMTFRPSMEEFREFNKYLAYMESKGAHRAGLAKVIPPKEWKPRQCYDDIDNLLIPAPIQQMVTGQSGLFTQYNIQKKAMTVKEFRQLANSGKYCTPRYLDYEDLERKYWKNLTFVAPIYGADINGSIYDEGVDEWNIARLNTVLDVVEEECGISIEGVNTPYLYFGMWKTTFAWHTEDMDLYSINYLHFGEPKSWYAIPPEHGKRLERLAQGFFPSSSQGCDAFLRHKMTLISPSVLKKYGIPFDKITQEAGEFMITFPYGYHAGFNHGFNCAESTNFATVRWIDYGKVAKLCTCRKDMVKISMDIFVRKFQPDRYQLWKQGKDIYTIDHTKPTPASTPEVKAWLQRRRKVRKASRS
#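 System: N-terminal GST-fused human GASC-1 (KDM4C) fragment, residues 2-372 / Amount: 10 nM GST-KDM4C in enzyme reaction / Also added: H3K9me3 peptide with Fe(II)/2OG / Times: 30 min demethylation and 1 h detection at room temperature / Signal: LANCE TR-FRET / Read-out basis: Fall in 671/618 emission ratio as inhibition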
# T cruzi growth-2: Trypanosoma cruzi proliferation inhibition; shares compounds with T cruzi growth-1; T. cruzi beta-gal in NIH3T3, GalScreen luminescence, 90 h; inhibition, % at 8.35 µM; actives 72% (n = 5,600); AID 651739;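 active means mean replicate inhibition above about 95% and at least 55% of replicates individually reaching it, limit read from the data; inconclusive means only one of the two criteria is met; inactive means neither criterion is met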
# T cruzi growth-3: inhibitors of T. cruzi proliferation; inhibition, % at 2.09 µM; T. cruzi beta-gal in NIH3T3, GalScreen luminescence, 90 h; shares compounds with T cruzi growth-1; actives 21% (n = 5,600);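 active means mean inhibition above about 95%, with at least 55% of replicates also reaching it, limit read from the data; inconclusive means meets just one of the two conditions; inactive means meets neither condition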
# 3T3 cytotox: cytotoxicity in mouse NIH/3T3 fibroblasts; shares compounds with T cruzi growth-1; NIH/3T3 viability, CellTiter-Glo ATP luminescence, 90 h; cytotoxicity (signal decrease), % at 8.35 µM; actives 14% (n = 5,600); AID 651742;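 active means mean signal decrease across replicates above about 35% based on untreated-well scatter, with enough replicates individually passing, limit read from the data; inconclusive means no rule stated though some were filed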
# 3T3 cytotox 2: NIH/3T3 (mouse) viability loss | shares compounds with T cruzi growth-1 | NIH/3T3 viability, CellTiter-Glo ATP luminescence, 90 h | inhibition, % at 24.9 µM | actives 56% (n = 5,600);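 active means mean loss of cell viability signal at or above a set limit, and enough replicates individually reaching it; inconclusive means meets only the mean limit or only the replicate share; inactive means meets neither condition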
# Hits are given with their value; . = inactive; ? = inconclusive; / = not tested or not shown.
SMILES,IDH1 R132H inh,T cruzi growth-1,GASC1 inh,T cruzi growth-2,T cruzi growth-3,3T3 cytotox,3T3 cytotox 2
COc1cccc(S(=O)(=O)N(C)C[C@H]2Oc3ncc(C#CC(C)C)cc3C(=O)N([C@H](C)CO)C[C@@H]2C)c1,.,.,.,/,/,/,/
CC(C)CC#Cc1ccc2c(c1)O[C@H](CN(C)C(=O)C1CCCCC1)[C@@H](C)CN([C@@H](C)CO)S2(=O)=O,/,112,.,100,116,.,104
C[C@@H]1CN([C@H](C)CO)C(=O)c2cc(N(C)C)ccc2O[C@@H](C)CCCCO[C@H]1CN(C)C(=O)Nc1ccc(C(F)(F)F)cc1,/,.,.,/,/,/,/
CN1C(=O)c2cc(NC(=O)c3ccc(C(F)(F)F)cc3)ccc2OC[C@@H]2O[C@H](CC(=O)NC3Cc4ccccc4C3)CC[C@H]21,/,105,.,113,.,.,?
COc1ccccc1-c1ccc2c(c1)O[C@H](CN(C)CC1CCOCC1)[C@@H](C)CN([C@@H](C)CO)S2(=O)=O,.,/,.,/,/,/,/
CC1=C(C#N)C(C(F)(F)F)(C(F)(F)F)N=C(c2ccncc2)N1,.,/,/,/,/,/,/
C[C@@H]1CN([C@H](C)CO)C(=O)CCCn2cc(nn2)CO[C@@H]1CN(C)C(=O)Nc1ccc(C(C)(C)C)cc1,.,122.3,.,101.0,.,.,.
COc1ccc(-c2ccc3c(c2)[C@@H]2[C@@H](CCN2C(=O)C2CC2)[C@@H](CO)N3C)cc1,/,101.5,.,107.3,108.6,.,50.0
COC(=O)C[C@@H]1CC[C@H](NS(=O)(=O)c2ccc(OC)cc2)[C@@H](CO)O1,.,.,.,/,/,/,/
CCCN1[C@@H]2c3ccc(C4=CCCCC4)c(=O)n3C[C@H]1[C@H](CO)[C@H]2C(=O)NCC,/,.,.,/,/,/,/
C[C@@H]1CN([C@@H](C)CO)C(=O)c2cc(NC(=O)C3CCCCC3)ccc2O[C@@H](C)CCCCO[C@@H]1CN(C)Cc1ccc(C(F)(F)F)cc1,.,?,.,104,105,.,.
O=C(C1CCC1)N1CC2(C1)[C@@H](c1ccccc1)[C@H](CO)N2C(=O)c1ccccn1,/,/,.,/,/,/,/
C[C@@H]1CN([C@@H](C)CO)C(=O)c2cc(C#CC3(O)CCCC3)cnc2O[C@@H]1CN(C)C(=O)C1CCC1,/,.,.,/,/,/,/
C[C@@H]1CN([C@@H](C)CO)C(=O)c2cc(NC(=O)Nc3ccc(F)cc3)ccc2O[C@@H](C)CCCCO[C@H]1CN(C)Cc1ccc2c(c1)OCO2,/,.,.,/,/,/,/
C[C@H](CO)N1C[C@H](C)[C@@H](CN(C)Cc2ccc(C(F)(F)F)cc2)Oc2ccc(NC(=O)Nc3cccc4ccccc34)cc2C1=O,/,100,.,107,.,.,.
CN(C)c1ccc2c(c1)[C@@H]1C[C@H](CC(=O)N3CCc4ccccc4C3)O[C@H](CO)[C@@H]1O2,.,.,.,/,/,/,/
C[C@H]1CN([C@@H](C)CO)S(=O)(=O)c2ccc(-c3cccc(C#N)c3)cc2O[C@@H]1CN(C)C(=O)Nc1ccccc1F,.,?,.,.,.,.,61.1
CC(=O)N(C)C[C@H]1Oc2ncc(-c3cccc(F)c3)cc2C(=O)N([C@H](C)CO)C[C@@H]1C,.,.,.,/,/,/,/
CCC(=O)N1CCCCN2[C@H](C1)[C@H](c1ccc(/C=C/c3ccccc3)cc1)[C@@H]2CO,/,104.7,.,.,.,.,103.0
CN1C(=O)c2cc(NC(=O)C3CC3)ccc2OC[C@H]2O[C@@H](CC(=O)Nc3cccc(Cl)c3)CC[C@@H]21,/,/,.,/,/,/,/
COc1ccc(NC(=O)Nc2ccc3c(c2)[C@H]2C[C@H](CC(=O)O)O[C@H](CO)[C@H]2O3)cc1,.,.,.,/,/,/,/
COC(=O)CSc1nc(N(C)C)nc(N(C)C)n1,.,/,/,/,/,/,/
C[C@@H]1CN([C@@H](C)CO)C(=O)c2cccc(NC(=O)Nc3ccccc3)c2O[C@@H]1CN(C)Cc1ccc(C(F)(F)F)cc1,/,.,/,/,/,/,/
C[C@@H]1CN([C@H](C)CO)C(=O)c2cc(C#Cc3ccccc3F)cnc2O[C@@H]1CN(C)S(=O)(=O)c1ccccc1,.,116,.,98,.,.,68
C[C@@H]1CN([C@@H](C)CO)S(=O)(=O)c2ccc(-c3ccccc3)cc2O[C@H]1CN(C)CC1CCCC1,.,95.5,.,96.6,106.0,58.0,103.7
SMILES,IDH1 R132H inh,T cruzi growth-1,GASC1 inh,T cruzi growth-2,T cruzi growth-3,3T3 cytotox,3T3 cytotox 2
CN1c2ccc(-c3cccc(F)c3)cc2[C@@H]2[C@@H](CCN2C(=O)c2cccc(F)c2)[C@@H]1CO,/,/,.,/,/,/,/
C[C@@H]1CCCCO[C@@H](CN(C)S(C)(=O)=O)[C@@H](C)CN([C@H](C)CO)C(=O)c2cc(NC(=O)Nc3ccc(F)cc3)ccc2O1,.,.,.,/,/,/,/
C[C@@H]1CN([C@H](C)CO)C(=O)c2cc(NS(=O)(=O)c3ccc(F)cc3)ccc2O[C@@H](C)CCCCO[C@@H]1CN(C)S(=O)(=O)c1ccc(F)cc1,/,107,.,103,.,.,.
CN(C)C(=O)c1cccc(-c2ccc3c(c2)[C@@H]2[C@@H](CCN2C(=O)c2ccccc2F)[C@H](CO)N3)c1,/,101.3,.,100.7,.,.,.
COc1ccc(C(=O)Nc2ccc3c(c2)OC[C@@H](C)N(C(=O)C2CC2)C[C@@H](C)[C@H](OC)CN(C)C3=O)cc1,.,.,.,/,/,/,/
CC(=O)N1CCCCN2[C@@H](CO)[C@H](c3ccc(C#Cc4ccccc4F)cc3)[C@@H]2C1,/,.,.,/,/,/,/
Cc1cccc(-c2ccc([C@@H]3[C@@H](CO)N4CCCCN(Cc5cncnc5)C[C@@H]34)cc2)c1,/,.,.,/,/,/,/
C[C@H]1CN([C@@H](C)CO)S(=O)(=O)c2ccc(C3=CCCC3)cc2O[C@@H]1CN(C)C(=O)C1CCC1,/,.,.,/,/,/,/
